Source: ChEMBL document CHEMBL4014308, “Amphiphilic Tobramycin-Lysine Conjugates Sensitize Multidrug Resistant Gram-Negative Bacteria to Rifampicin and Minocycline” (J Med Chem, 2017)
Calls of active or inactive are those of the source. No cut-off for these calls is given here.

Columns and labels:
Type in all cases: functional
Pseudomonas aeruginosa [1] = experiment: Potentiation of minocycline-induced antibacterial activity against multidrug/extremely drug-resistant/colistin-susceptible Pseudomonas aeruginosa isolate 101885 assessed as fold reduction in minocycline MIC at 4 ug/ml after 18 hrs by checkerboard assay relative to control
Method in brief: (§1)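 Checkerboard in Mueller-Hinton broth, 10 × 7 matrix, with the adjuvant held at 4 µg/mL. Inoculum from a 0.5 McFarland suspension diluted 1:50; 18 h at 37 °C. Antibiotic MIC (lowest concentration with no growth) with adjuvant is compared with the antibiotic MIC alone, giving a fold reduction.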

Pseudomonas aeruginosa [2] = experiment: Potentiation of minocycline-induced antibacterial activity against Pseudomonas aeruginosa PAO750 harboring RND efflux pump/OpmH deletion mutant after 18 hrs by checkerboard assay
Method in brief: (§2)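 Checkerboard in MHB with a 10 × 7 matrix: antibiotic serially diluted along one axis, adjuvant along the other. Inoculum was a 1:50 dilution of a 0.5 McFarland suspension, incubated 18 h at 37 °C and read on a plate reader. Each FIC is the concentration in a no-growth well divided by the MIC alone; FIC index is their sum, with ≤0.5 taken as synergy.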

Escherichia coli [3] = experiment: Antibacterial activity against gentamicin/tobramycin/ciprofloxacin-resistant Escherichia coli isolate CANWARD-2011 97615 harboring AAC3-2A after 18 hrs by microtiter dilution assay; settings: isolate CANWARD-2011 97615, 18 h
Method in brief: (§3)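 Broth microdilution following CLSI guidelines. An overnight culture was adjusted to 0.5 McFarland in saline, then diluted 1:50 in Mueller-Hinton broth. This inoculum was added in equal volume to 2-fold serial dilutions of agent in MHB and incubated 18 h at 37 °C. MIC was the lowest concentration with no visible growth.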

Pseudomonas aeruginosa [4] = experiment: Synergistic antibacterial activity against Pseudomonas aeruginosa PAO1 after 18 hrs in presence of minocycline by checkerboard assay; settings: PAO1, 18 h
Method in brief: (§4)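 Checkerboard in MHB: antibiotic diluted along one axis and adjuvant along the other (10 × 7 matrix). Inoculum was a 1:50 dilution in MHB of a 0.5 McFarland saline suspension; incubated 18 h at 37 °C. Each FIC = concentration in the no-growth well divided by the MIC alone; FIC index = sum of both FICs. ≤0.5 synergy, 0.5–4 no interaction, ≥4 antagonism.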

Pseudomonas aeruginosa [5] = experiment: Disruption of proton motive force in Pseudomonas aeruginosa PAO1 cytoplasmic membrane assessed as repression of bacterial swimming motility after 20 hrs
Method in brief: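 Swim plates of 0.3% agar with tryptone 5 g/L and NaCl 2.5 g/L, agent mixed into the medium and plates dried 2 h. PAO1 at 1.0 McFarland in 0.85% saline was point-inoculated at the center, and plates incubated 20 h at 37 °C before swim diameter was imaged.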

Acinetobacter baumannii [6] = experiment: Synergistic antibacterial activity against multidrug-resistant Acinetobacter baumannii AB027 after 18 hrs in presence of minocycline by checkerboard assay; settings: AB027, 18 h; method in brief: as §2
Pseudomonas aeruginosa [7] = experiment: Antibacterial activity against multidrug/extremely drug-resistant/colistin-susceptible Pseudomonas aeruginosa isolate P259-96918 after 18 hrs by microtiter dilution assay; settings: isolate P259-96918, 18 h; method in brief: as §3
Acinetobacter baumannii [8] = experiment: Antibacterial activity against multidrug-resistant Acinetobacter baumannii AB027 after 18 hrs by microtiter dilution assay; settings: AB027, 18 h; method in brief: as §3
Acinetobacter baumannii [9] = experiment: Synergistic antibacterial activity against multidrug-resistant Acinetobacter baumannii AB030 after 18 hrs in presence of minocycline by checkerboard assay; settings: AB030, 18 h; method in brief: as §2
Pseudomonas aeruginosa [10] = experiment: Bactericidal activity against Pseudomonas aeruginosa PAO1 at 4 times antibacterial MIC after 10 mins
Method in brief: (§5)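 Time-kill with P. aeruginosa PAO1. A 0.5 McFarland suspension was diluted 1:50 in LB broth and exposed to agent in PBS (pH 7.2) at 1/2×, 1×, 2× or 4× MIC at 37 °C for 6 h. Samples at 0, 10, 30, 60, 90, 120, 240 and 360 min were serially diluted in PBS, plated on LB agar, and colonies counted after 20 h at 37 °C.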

Pseudomonas aeruginosa [11] = experiment: Potentiation of minocycline-induced antibacterial activity against multidrug/extremely drug-resistant/colistin-susceptible Pseudomonas aeruginosa isolate P262-101856 assessed as fold reduction in minocycline MIC at 4 ug/ml after 18 hrs by checkerboard assay relative to control; method in brief: as §1
[12] = system: Staphylococcus epidermidis; experiment: Antibacterial activity against methicillin-susceptible Staphylococcus epidermidis isolate CANWARD-2008 81388 after 18 hrs by microtiter dilution assay; settings: isolate CANWARD-2008 81388, 18 h; method in brief: as §3
Pseudomonas aeruginosa [13] = experiment: Potentiation of minocycline-induced antibacterial activity against multidrug/extremely drug-resistant/colistin-susceptible Pseudomonas aeruginosa isolate P259-96918 assessed as fold reduction in minocycline MIC at 4 ug/ml after 18 hrs by checkerboard assay relative to control; method in brief: as §1
Pseudomonas aeruginosa [14] = experiment: Potentiation of minocycline-induced antibacterial activity against multidrug/extremely drug-resistant/colistin-resistant Pseudomonas aeruginosa isolate 101243 assessed as fold reduction in minocycline MIC at 4 ug/ml after 18 hrs by checkerboard assay relative to control; method in brief: as §1
Pseudomonas aeruginosa [15] = experiment: Potentiation of rifampicin-induced antibacterial activity against Pseudomonas aeruginosa PAO750 harboring RND efflux pump/OpmH deletion mutant after 18 hrs by checkerboard assay
Method in brief: (§6)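 Checkerboard in Mueller-Hinton broth: antibiotic serially diluted along one axis and adjuvant along the other (10 × 7 matrix). Inoculum from a 0.5 McFarland saline suspension diluted 1:50 in MHB; 18 h at 37 °C, then plate read. MIC is the lowest concentration with no growth. FIC of each agent is its concentration in a no-growth well divided by its MIC alone; FIC index is the sum of both. FIC index ≤0.5 counts as synergy.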

Pseudomonas aeruginosa [16] = experiment: Antibacterial activity against Pseudomonas aeruginosa PAO1 after 18 hrs by microtiter dilution assay; settings: PAO1, 18 h; method in brief: as §3
Pseudomonas aeruginosa [17] = experiment: Potentiation of chloramphenicol-induced antibacterial activity against Pseudomonas aeruginosa PAO1 at 4 ug/ml after 18 hrs by checkerboard assay; method in brief: as §6
Pseudomonas aeruginosa [18] = experiment: Potentiation of minocycline-induced antibacterial activity against Pseudomonas aeruginosa PAO200 harboring MexAB-oprM deletion mutant after 18 hrs by checkerboard assay; method in brief: as §6
Klebsiella pneumoniae = experiment: Synergistic antibacterial activity against multidrug-resistant Klebsiella pneumoniae 116381 after 18 hrs in presence of minocycline by checkerboard assay; settings: Klebsiella pneumoniae, 116381, 18 h
Method in brief: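 Checkerboard in Mueller-Hinton broth: antibiotic serially diluted along one axis and adjuvant along the other (10 × 7 matrix). Inoculum was overnight culture set to 0.5 McFarland in saline, then diluted 1:50 in broth. Incubated 18 h at 37 °C. MIC was the lowest concentration with no growth. FIC index is the sum of both FICs (combination concentration ÷ MIC alone); ≤0.5 counted as synergy.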

Pseudomonas aeruginosa [19] = experiment: Synergistic antibacterial activity against Pseudomonas aeruginosa PAO1 after 18 hrs in presence of chloramphen by checkerboard assay; settings: PAO1, 18 h; method in brief: as §4
Pseudomonas aeruginosa [20] = experiment: Synergistic antibacterial activity against Pseudomonas aeruginosa PAO1 after 18 hrs in presence of moxifloxacin by checkerboard assay; settings: PAO1, 18 h; method in brief: as §4
Pseudomonas aeruginosa [21] = experiment: Bactericidal activity against Pseudomonas aeruginosa PAO1 at 2 times antibacterial MIC after 30 mins; method in brief: as §5
Escherichia coli [22] = experiment: Antibacterial activity against amikacin-resistant Escherichia coli isolate CAN-ICU 63074 after 18 hrs by microtiter dilution assay; settings: isolate CAN-ICU 63074, 18 h; method in brief: as §3

Cl.Cl.Cl.Cl.Cl.Cl.Cl.NCCCC[C@H](N)C(=O)N(CCCCCCCCCCCCO[C@@H]1[C@@H](O[C@H]2O[C@H](CO)[C@@H](O)[C@H](N)[C@H]2O)[C@H](N)C[C@H](N)[C@H]1O[C@H]1O[C@H](CN)[C@@H](O)C[C@H]1N)Cc1c2ccccc2c(Cl)c2ccccc12
fold change (FC) (Pseudomonas aeruginosa [1]): 16 | fractional inhibitory concentration index (FICI) (Pseudomonas aeruginosa [2]): 0.75 | MIC (Escherichia coli [3]): 32 µg/mL | MIC (Pseudomonas aeruginosa [4]): 1 µg/mL | Activity (Pseudomonas aeruginosa [5]): Dose-dependent effect | MIC (Acinetobacter baumannii [6]): 1 µg/mL | MIC (Pseudomonas aeruginosa [7]): 64 µg/mL | MIC (Acinetobacter baumannii [8]): 128 µg/mL | MIC (Acinetobacter baumannii [9]): 16 µg/mL | Activity (Pseudomonas aeruginosa [10]): Active | fold change (FC) (Pseudomonas aeruginosa [11]): 128 | MIC [12]: 2 µg/mL | fold change (FC) (Pseudomonas aeruginosa [13]): 64 | fold change (FC) (Pseudomonas aeruginosa [14]): 4 | fractional inhibitory concentration index (FICI) (Pseudomonas aeruginosa [15]): 0.156 | MIC (Pseudomonas aeruginosa [16]): 32 µg/mL | fractional inhibitory concentration index (FICI) (Pseudomonas aeruginosa [17]): 0.156 | fractional inhibitory concentration index (FICI) (Pseudomonas aeruginosa [18]): 0.531 | MIC (Klebsiella pneumoniae): 16 µg/mL | MIC (Pseudomonas aeruginosa [19]): 4 µg/mL | MIC (Pseudomonas aeruginosa [20]): 2 µg/mL | Activity (Pseudomonas aeruginosa [21]): Active | MIC (Escherichia coli [22]): 16 µg/mL
